Screening data: PubChem BioAssay, Broad Institute
In the library only some 2.6% were active in any assay of this set; here they are far more common.
E-sel inducer: induces E-selectin expression in human endothelial cells | HUVEC E-selectin immunofluorescence imaging; normalized: neutral wells 0, TNF-alpha wells 100 | activation, % at 7.58 µM | 260,000 compounds, 0.37% hits | P16581;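 active = mean E-selectin-positive cell signal at least 10% of the positive control, reached in at least 60% of replicates, without over 20% cell loss; inconclusive = no rule given, readout overlaps actives, possibly toxicity-flagged; inactive = the rest, including those meeting only one limit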
Target sequence (P16581 whole entry, looked up): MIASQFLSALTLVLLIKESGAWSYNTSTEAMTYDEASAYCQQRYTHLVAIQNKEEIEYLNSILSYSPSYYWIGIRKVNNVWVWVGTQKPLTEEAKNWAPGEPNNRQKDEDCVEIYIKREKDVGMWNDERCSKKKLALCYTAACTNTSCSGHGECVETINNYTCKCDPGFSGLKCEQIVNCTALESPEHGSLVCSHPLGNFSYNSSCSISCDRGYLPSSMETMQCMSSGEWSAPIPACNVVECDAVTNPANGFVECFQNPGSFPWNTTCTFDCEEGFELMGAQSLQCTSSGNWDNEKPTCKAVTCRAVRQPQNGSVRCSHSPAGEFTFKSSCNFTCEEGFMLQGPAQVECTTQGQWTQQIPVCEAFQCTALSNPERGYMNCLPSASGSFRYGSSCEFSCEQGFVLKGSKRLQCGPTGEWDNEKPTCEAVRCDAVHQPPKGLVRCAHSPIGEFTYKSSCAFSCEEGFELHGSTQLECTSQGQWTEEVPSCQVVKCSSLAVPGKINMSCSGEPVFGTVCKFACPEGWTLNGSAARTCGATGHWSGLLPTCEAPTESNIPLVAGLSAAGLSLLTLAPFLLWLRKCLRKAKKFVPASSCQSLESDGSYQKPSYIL
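Test system: HUVEC; input: 3,000 HUVEC/well; measured by: immunofluorescence imaging; read-out: % PE-positive cells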
miR122 inh: miR-122 inhibition in Huh7 cells. Huh7 miR-122 Renilla luciferase sensor, 48 h; neutral wells = 0, positive control = 100. activation (reporter increase), % at 12.5 µM. 340,000 compounds, 0.3% hits. AID 602342;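 active = mean replicate activation score at least 90 and every replicate individually at or above 90; inconclusive = only one of the two criteria met; inactive = neither criterion met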;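 note: higher luciferase means less miR-122 activity so hits act as miR-122 inhibitors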
GSIS activator: primary screen for activators of insulin secretion dependent on glucose, INS-1E cells, GLuc reporter luminescence; activation, % at 16.6 µM; 370,000 compounds, 0.61% hits; AID 743287; INS-1E GLuc reporter insulin secretion, 2-3 h;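 active = lowest replicate activation of at least 40%, so every replicate reaches that level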;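 note: 0% = median of neutral control wells and 100% = median of IBMX positive control wells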
F508del corr: correctors of CFTR F508del function in bronchial epithelial cells | CFBE cells, YFP halide quenching; stimulated with forskolin plus potentiator P3; % fluorescence drop versus neutral controls | activity (quench increase), % at 7.58 µM | 350,000 compounds, 0.36% hits | AID 720511;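 active = mean added fluorescence quench of at least 8% versus neutral control, with both replicates also reaching 8%; inconclusive = only one of the mean or replicate conditions met; inactive = mean below 8% and not both replicates reaching 8%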;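 note: cells transiently co-express mutant CFTR-F508del with the halide-sensitive YFP; corrector assay measuring rescue of mutant channel to the surface after 24 h compound exposure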
DENV2 CPE: protects cells from dengue virus 2 cytopathic effect; CPE inhibition, % at 9.99 µM; DENV2-infected cells, cytopathic effect rescue, plate reader; 350,000 compounds, 1.7% hits; AID 651640; in the data active = CPE inhibition above about 20%, passing the limit was not always enough; inconclusive = no clear call, values can overlap the other calls; tested in BHK-21 cells;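 note: 0% = median of neutral control wells and 100% = median of positive control wells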
ERAP1 HTS inh: blocks human ERAP1 aminopeptidase activity; Q9NZ08; recombinant ERAP1, Leu-AMC fluorescence, 60 min; inhibition, % at 10.7 µM; 340,000 compounds, 0.15% hits; AID 652197;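 active = mean replicate inhibition of at least 30%, or all replicates individually reaching that 30% level; inactive = mean below 30% and not every replicate reaching it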;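 note: 0% = neutral control wells and 100% = L-leucinethiol positive control wells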
The depositor's hits bear a star; ? = inconclusive; . = not tested or not shown; ! = not active in a repeat; [ ] = remark or other dose.

SMILES	E-sel inducer	miR122 inh	GSIS activator	F508del corr	DENV2 CPE	ERAP1 HTS inh
C[C@@H]1CN([C@@H](C)CO)C(=O)Cc2cc(NS(=O)(=O)c3ccccc3)ccc2O[C@@H]1CN(C)Cc1ccc(Oc2ccccc2)cc1	1	-1[16.7 µM]	-6	-1	25*	-1
CCOc1ccccc1N1CCN(C(=O)C2=CC=CN3CCS(=O)(=O)N=C23)CC1	.	-1	-7	-1	11	56*
O=C(Nc1nnc(-c2ccc(Cl)cc2)o1)NC1CCCCC1	.	-1	59*	.	.	.
CC1(Cc2cc(Cl)ccc2C(F)(F)F)C(=O)Nc2ccc(-c3ccc(F)c(Cl)c3)cc21 (stereo not drawn)	0	3	283*	-6	-1	-2
COc1cccc(NC(=O)N2[C@@H]3CNC[C@H]2C3c2ccc(-c3cccnc3)cc2)c1 (stereo partly drawn)	0	.	3	-6	22*!	-1
O=C(/C=C/c1ccccc1)NC1CC2CCC1C2 (stereo not drawn)	.	.	3	.	.	.
C[C@H](CO)N1C[C@H](C)[C@H](CN(C)C(=O)Nc2ccc3c(c2)OCO3)Oc2c(NS(=O)(=O)c3ccc(Cl)cc3)cccc2C1=O	50*	5[16.7 µM]	-13	-4	-8	-2
COc1ccc2c3c([nH]c2c1)[C@H](CO)N(Cc1ccccc1F)CC31CN(C)C1	0	.	-9	0	-1	.
CC(=O)N(C)C[C@@H]1Oc2ncc(-c3cccnc3)cc2C(=O)N([C@H](C)CO)C[C@@H]1C	0	-3[16.7 µM]	7	5	-6	0
COc1ccc(NC(=O)N(C)C[C@H]2OCCCC[C@H](C)Oc3ccc(NS(=O)(=O)c4ccccc4)cc3C(=O)N([C@@H](C)CO)C[C@H]2C)cc1	0	.	1	2	-5	0
CCCN1C[C@H](C)[C@H](OC)CN(C)C(=O)c2cc(NC(=O)C3CC3)ccc2OC[C@@H]1C	0	.	8	1	-4	1
N#C[C@@H]1[C@H](c2ccc(-c3cccc(F)c3)cc2)[C@H](CO)N1C(=O)NC1CCCC1	1	.	-17	8.6*	-21	-1
O=C(C[C@@H]1C=C[C@H](NC(=O)CC2CC2)[C@@H](CO)O1)NCc1ccccc1	1	.	12	1	-4	0
COc1ccc(-c2noc(CCCC(=O)Nc3cccnc3)n2)cc1OC	-1	.	.	1	5	-1
N#C[C@@H]1[C@@H](c2ccc(C#CC3CC3)cc2)[C@@H](CO)N1S(=O)(=O)Cc1ccccc1	0	.	9	2	-5	-1
CC(Oc1ccc(Cl)cc1Cl)C(=O)NCCCN1CCOCC1 (stereo not drawn)	-1	-5	13	3	62*	4
COc1ccc(OC)c2c1C(=O)c1ccccc1C2=O	.	.	34	.	.	.
COc1ccccc1N/C(=N/S(=O)(=O)c1ccc(C)cc1)c1ccccc1	0	135*	.	2	-5	-1
CN(CC(=O)Nc1ccc(Br)cc1)Cc1ccccc1	97*	17	.	-2	-6	1
C[C@H]1CN([C@@H](C)CO)C(=O)c2cc(-c3ccncc3)cnc2O[C@@H]1CN(C)C(=O)C1CC1	0	2[16.7 µM]	6	2	.	.
O=C(C1=C[C@H](c2ccc3c(c2)OCO3)C[C@H](OCc2ccc(CO)cc2)O1)N1CCN(Cc2ccc3c(c2)OCO3)CC1	0	-1	.	5	59*!	-2
O=C(COc1ccccc1F)c1ccc(O)cc1O	.	218*	.	.	.	.
O=C(Nc1ccc(SC(F)F)cc1)c1cccc2nc3ccccc3nc12	.	-3	82*	.	.	.
CCCN1C[C@@H](C)[C@@H](OC)CN(C)C(=O)c2cc(NC(=O)c3ccc(F)cc3)ccc2OC[C@@H]1C	0	-3[16.7 µM]	-4	-2	-7	1
CCCCc1c(-c2ccccc2OC)ncn1Cc1ccccc1F	0	.	.	3	-11	1
